Assay outcomes deposited in PubChem BioAssay by several laboratories.
NR2E3 ag-1 – inhibitors of NR2E3-RetCOR corepressor binding, primary screen, NR2E3 agonist project, biochemical, TR-FRET, GST-NR2E3, biotin-RetCOR. 1536-well. inhibition of corepressor binding, % at 4.78 µM. hit rate 0.12% among 320,000. AID 2300, 2010;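 active = percent inhibition above the cutoff of mean plus 3 SD of all tested compounds, set per screening campaign, cut at about 20% in these data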;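 also: 0% = DMSO wells and 100% = biotin wells as full block of FRET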
Target sequence (Q9Y5X4 whole entry, looked up): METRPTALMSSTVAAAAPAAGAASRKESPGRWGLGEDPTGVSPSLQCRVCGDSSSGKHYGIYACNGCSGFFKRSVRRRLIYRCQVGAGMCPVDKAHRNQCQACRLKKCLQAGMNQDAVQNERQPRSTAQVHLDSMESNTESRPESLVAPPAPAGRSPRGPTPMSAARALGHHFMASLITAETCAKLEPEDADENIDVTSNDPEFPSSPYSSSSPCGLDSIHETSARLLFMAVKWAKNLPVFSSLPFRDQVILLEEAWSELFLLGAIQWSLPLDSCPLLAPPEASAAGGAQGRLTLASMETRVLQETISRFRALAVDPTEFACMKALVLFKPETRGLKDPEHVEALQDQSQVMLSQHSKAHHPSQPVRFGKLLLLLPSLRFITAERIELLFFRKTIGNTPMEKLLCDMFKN
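Format: 1536-well format; test system: GST-NR2E3 and biotin-RetCOR proteins; read-out basis: percent inhibition of TR-FRET ratio; timing: 5 h incubation at 4 °C; detection: time-resolved FRET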
NR2E3 ag-2 – NR2E3 agonists in two-hybrid cells, primary screen, cell-based, luminescence, CHO-S, Gal4-NCOR/VP16-NR2E3 | AID 602229, 2012 | luciferase | Photoreceptor-specific nuclear receptor (Homo sapiens), Q9Y5X4 | hit rate 0.35% among 360,000 | inhibition of corepressor binding, % at 3.98 µM;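 active = inhibition above the mean of all tested compounds plus 3 SD, cut at about 70% in these data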;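 also: 0% = DMSO with NR2E3 transfected cells and 100% = cells lacking NR2E3 construct; higher means lower luciferase signal from less NR2E3 corepressor binding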
Jurkat NFkB inh – inhibitors of induced NF-kB luciferase reporter, primary screen, TCR NF-kB activation inhibitor project, cell-based, luminescence, uHTS. Jurkat, PMA/ionomycin-induced NF-kB luciferase reporter. inhibition, % at 4 µM. hit rate 0.53% among 330,000. AID 435003, 2010; in the data active = inhibition above about 50%
697 NFkB inh – inhibitors of PMA/ionomycin-induced NF-kB reporter, 697 cells, primary screen, B-cell NF-kB inhibitor project, cell-based, luminescence, uHTS; 697 B-cell NF-kB luciferase reporter, 16 h; inhibition, % at 4 µM; hit rate 0.33% among 330,000; AID 435022, 2010; in the data active = inhibition above about 35%
MPTP inh – mitochondrial permeability transition pore inhibitors, primary screen, biochemical, isolated mouse mitochondria, absorbance; Ca2+ swelling absorbance, 30 min; inhibition, % at 10 µM; hit rate 1.4% among 360,000; AID 602449, 2012;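 active = inhibition of 50% or more, scaled per plate between neutral and stimulator controls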;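 also: 0% = DMSO wells given calcium and 100% = 1 mM EGTA wells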
aDG glyco act – activators of alpha-DG glycosylation, primary screen, uHTS, Pro5-aDG cells, AlphaScreen | activation, % at 10 µM | hit rate 0.22% among 360,000 | alpha-DG glycosylation AlphaScreen (IIH6); 0% Pro5, 100% B10-LARGE cell signal | AID 624168, 2012;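 active = activation of at least 8% versus controls, or a plate z-score of at least 8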;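 also: Pro5 are CHO cells carrying HIG-tagged alpha-DG that lacks glycosylation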
Jurkat NFkB conf – PMA/ionomycin-induced NF-kB reporter inhibitors, Jurkat retest, confirmation, T-cell NF-kB inhibitor project, cell-based, luminescence, single concentration | hit rate 27% among 2,700 | shares compounds with Jurkat NFkB inh | AID 435020, 2010 | Jurkat NF-kB luciferase, 16 h | inhibition, % at 4 µM;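 active = inhibition reaching about 45% at 4 µM in either replicate, limit read from the data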;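 also: plate controls were PMA/ionomycin stimulated DMSO wells for no effect and unstimulated DMSO wells for full effect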
697 NFkB conf – PMA/ionomycin-induced NF-kB reporter inhibitors, 697 retest, confirmation, B-cell NF-kB inhibitor project, cell-based, luminescence, single concentration; hit rate 35% among 2,000; AID 449746, 2010; 697 B-cell NF-kB luciferase, 16 h; inhibition, % at 4 µM; shares compounds with 697 NFkB inh; in the data active = inhibition mostly above about 28%, no sharp cut-off; inactive = mostly below about 22%
NR2E3 ag confirm – NR2E3 agonist confirmation in cells, cell-based, luminescence, CHO-S two-hybrid | shares compounds with NR2E3 ag-2 | CHO-S mammalian two-hybrid NR2E3-NCOR, luciferase luminescence | inhibition, % at 3.98 µM | hit rate 51% among 2,300 | AID 624378, 2012;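 active = average inhibition above a cutoff equal to the mean inhibition of all tested compounds plus one SD, cut at about 70% in these data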;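 also: 0% = DMSO in NR2E3 cells and 100% = DMSO in cells lacking NR2E3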
VP16 counter – GAL4-VP16 reporter modulators, confirmation, counter-screen for NR2E3 agonist project, cell-based, luminescence, CHO-S, high throughput. CHO-S GAL4-VP16 luciferase reporter. shares compounds with NR2E3 ag-2. inhibition, % at 3.98 µM. hit rate 29% among 2,300;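 active = mean inhibition above a cutoff equal to the average over all tested compounds plus one standard deviation, cut at about 70% in these data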;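 also: luciferase from a UAS reporter driven by GAL4-VP16 transactivation; 0% = DMSO with VP16-transfected cells and 100% = DMSO with cells lacking VP16; higher means less reporter light so more repression of VP16 activity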
MPTP counter – fluorescence retest of MPTP screen hits in isolated mitochondria, single concentration; shares compounds with MPTP inh; membrane potential, Rhodamine 123 fluorescence; inhibition, % at 10 µM; hit rate 78% among 5,000; AID 624504, 2012; in the data active = inhibition above about 22%;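 also: 0% = DMSO vehicle and 100% = positive control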
Numbers without * were called inactive; i = inactive; . = no result given; + = active, no number. This is a sample that favours compounds with a hit; in the whole collection about 2.4% have one here.

SMILES | NR2E3 ag-1 | NR2E3 ag-2 | Jurkat NFkB inh | 697 NFkB inh | MPTP inh | aDG glyco act | Jurkat NFkB conf | 697 NFkB conf | MPTP counter | others
COc1cc2c(cc1OC)[C@@H]1C(=O)c3ccc4c(c3O[C@@H]1CO2)C[C@H](C(C)C)O4 | 0 | 96* | 74* | 71* | 96* | 3 | 78* | 81* | 83* | NR2E3 ag confirm=100*;VP16 counter=93*
COc1ccc(-c2cc(=O)oc3c(C)c(OC(C)C(=O)N4C[C@H]5C[C@@H](C4)c4cccc(=O)n4C5)ccc23)cc1 (stereo partly drawn) | 3 | -13 | 18 | 25 | 0 | 0 | . | . | .
C[C@H]1CCCC(=O)CCC/C=C/c2cc(O)cc(O)c2C(=O)O1 | 1 | 24 | 6 | 1 | 4 | 0 | . | . | .
c1cc2c(cc1-c1ccc3c(c1)OCO3)CNCc1cnnn1-2 | . | -66 | . | . | -1 | 0 | . | . | .
CC[n+]1c(/C=C/C=C/c2ccc(N(C)C)cc2)sc2ccccc21 | -58 | 34 | 70* | -35 | 134* | 2 | 20 | . | 71*
CCc1ccc2nc(N3CCC(C(=O)N4CCC5(CC4)OCCO5)CC3)sc2c1 | -2 | -52 | -5 | -88 | -1 | 0 | . | . | .
N=c1c2c(n(Cc3ccc(Cl)cc3Cl)c3c1CCC3)CCCC2 | -1 | -11 | 30 | 68* | 0 | 0 | . | 33* | .
C(#CCN1CCCC1)CN1CCCC1 | . | 6 | 13 | 19 | -2 | 0 | . | . | .
CCCC(C)C1(CC)C(=O)NC(=Nc2ccc(F)cc2)NC1=O (stereo not drawn) | 5 | -7 | -2 | 10 | 4 | 0 | . | . | .
CC(=O)OC[C@]12CCC(C)=C[C@H]1O[C@@H]1[C@H](O)[C@@H](OC(C)=O)[C@@]2(C)[C@]12CO2 | -1 | 102* | 97* | 98* | -1 | -1 | 99* | 94* | . | NR2E3 ag confirm=100*;VP16 counter=99*
CC(=O)c1cn(Cc2ccccc2C#N)c2ccccc12 | 2 | 75* | 52* | 47* | 77* | 7.5* | 55* | 30* | 90* | NR2E3 ag confirm=88*;VP16 counter=85*
CC(C)Cc1[nH]c(=O)c(C#N)c2c1CCC2 | -1 | 14 | 0 | -7 | 0 | 0 | . | . | .
CC(=O)OC(C)(C)/C=C/C(=O)[C@](C)(O)[C@H]1[C@H](O)C[C@@]2(C)[C@@H]3CC=C4[C@H](C[C@H](O)C(=O)C4(C)C)[C@]3(C)C(=O)C[C@]12C | . | 43 | . | . | -2 | 3 | . | . | .
Nc1ncnc2c1ccn2[C@@H]1O[C@H](CO)[C@@H](O)[C@H]1O | 2 | 100* | 86* | 75* | 0 | 0 | 85* | 98* | . | NR2E3 ag confirm=98*;VP16 counter=89*
COc1ccccc1N1CCN(CCc2ccccc2)CC1 | 1 | -14 | -14 | -22 | 0 | 0 | . | . | .
